This passage reports Ratio IC50 and IC50 results from ChEMBL document CHEMBL1681770, “CD22-antagonists with nanomolar potency: the synergistic effect of hydrophobic groups at C-2 and C-9 of sialic acid scaffold” (Bioorg Med Chem, 2011).

The species named for one assay is Homo sapiens. As to the kind of experiment: Selectivity ratio of IC50 for human MAG to IC50 for human CD22.
Assay [1] deals with T1, B-cell receptor CD22 (Mus musculus) (UniProt P35329).
T1 sequence (whole entry): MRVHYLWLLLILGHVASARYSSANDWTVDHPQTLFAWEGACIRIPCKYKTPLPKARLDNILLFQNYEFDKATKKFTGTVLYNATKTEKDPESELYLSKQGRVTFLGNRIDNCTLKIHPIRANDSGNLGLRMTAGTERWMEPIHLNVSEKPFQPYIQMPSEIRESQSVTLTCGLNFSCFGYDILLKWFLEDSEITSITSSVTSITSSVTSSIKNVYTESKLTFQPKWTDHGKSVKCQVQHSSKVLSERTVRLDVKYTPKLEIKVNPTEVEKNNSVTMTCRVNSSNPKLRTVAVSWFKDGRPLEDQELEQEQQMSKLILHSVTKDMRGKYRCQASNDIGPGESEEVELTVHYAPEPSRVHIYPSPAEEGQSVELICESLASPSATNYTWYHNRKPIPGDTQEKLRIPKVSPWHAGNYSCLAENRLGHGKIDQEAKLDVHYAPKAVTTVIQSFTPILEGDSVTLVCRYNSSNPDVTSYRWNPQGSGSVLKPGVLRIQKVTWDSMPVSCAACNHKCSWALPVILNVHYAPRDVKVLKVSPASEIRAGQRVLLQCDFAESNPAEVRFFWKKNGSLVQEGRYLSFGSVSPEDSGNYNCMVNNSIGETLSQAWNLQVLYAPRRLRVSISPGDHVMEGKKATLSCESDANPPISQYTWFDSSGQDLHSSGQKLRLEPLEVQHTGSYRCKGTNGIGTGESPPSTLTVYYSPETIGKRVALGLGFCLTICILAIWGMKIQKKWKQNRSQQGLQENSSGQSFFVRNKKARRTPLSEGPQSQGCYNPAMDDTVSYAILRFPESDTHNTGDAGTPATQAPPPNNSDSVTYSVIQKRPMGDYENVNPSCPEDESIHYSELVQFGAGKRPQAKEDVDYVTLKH
As to the kind of experiment: Ratio of IC50 for 9-(4'-hydroxy-4-biphenyl)acetamido-9-deoxy-Neu5Gca2-6GalOMP to IC50 for compound at mouse CD22. The method in brief:
(§1)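 Relative inhibitory potency (rIP) = IC50 of the 9-biphenylacetamido Neu5Gcα2-6GalOMP reference divided by IC50 of the test sialoside, each IC50 taken from the competition ELISA for the respective CD22 species. Values above 1.0 mean tighter binding than the reference.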

In assay [2] the target is T2, B-cell receptor CD22 (Mus musculus, UniProt P35329).
T2 sequence (P35329 whole entry): T1 sequence (whole entry)
As to the kind of experiment: Antagonist activity at mouse CD22 after 1 hr by competitive ELISA. The assay is classed as functional. In outline:
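Competition ELISA. Wells coated overnight with streptavidin (40 μg/mL in 50 mM NaHCO3, pH 8.5), then loaded 1 h with biotinylated sialoside probe (4 μg/mL in PBS) and blocked 3 h with 0.5% BSA/PBS. Graded inhibitor concentrations were incubated 1 h with 0.5 μg CD22Fc. After PBS/0.05% Tween 20 washes, bound Fc was detected with alkaline phosphatase anti-human IgG Fc. Triplicates, mean ± SD.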
In general terms: In an ELISA, binding on a coated surface is turned into a signal by an enzyme label.

In assay [3] the target is T3, B-cell receptor CD22 (Homo sapiens, UniProt P20273).
T3 sequence (P20273 whole entry): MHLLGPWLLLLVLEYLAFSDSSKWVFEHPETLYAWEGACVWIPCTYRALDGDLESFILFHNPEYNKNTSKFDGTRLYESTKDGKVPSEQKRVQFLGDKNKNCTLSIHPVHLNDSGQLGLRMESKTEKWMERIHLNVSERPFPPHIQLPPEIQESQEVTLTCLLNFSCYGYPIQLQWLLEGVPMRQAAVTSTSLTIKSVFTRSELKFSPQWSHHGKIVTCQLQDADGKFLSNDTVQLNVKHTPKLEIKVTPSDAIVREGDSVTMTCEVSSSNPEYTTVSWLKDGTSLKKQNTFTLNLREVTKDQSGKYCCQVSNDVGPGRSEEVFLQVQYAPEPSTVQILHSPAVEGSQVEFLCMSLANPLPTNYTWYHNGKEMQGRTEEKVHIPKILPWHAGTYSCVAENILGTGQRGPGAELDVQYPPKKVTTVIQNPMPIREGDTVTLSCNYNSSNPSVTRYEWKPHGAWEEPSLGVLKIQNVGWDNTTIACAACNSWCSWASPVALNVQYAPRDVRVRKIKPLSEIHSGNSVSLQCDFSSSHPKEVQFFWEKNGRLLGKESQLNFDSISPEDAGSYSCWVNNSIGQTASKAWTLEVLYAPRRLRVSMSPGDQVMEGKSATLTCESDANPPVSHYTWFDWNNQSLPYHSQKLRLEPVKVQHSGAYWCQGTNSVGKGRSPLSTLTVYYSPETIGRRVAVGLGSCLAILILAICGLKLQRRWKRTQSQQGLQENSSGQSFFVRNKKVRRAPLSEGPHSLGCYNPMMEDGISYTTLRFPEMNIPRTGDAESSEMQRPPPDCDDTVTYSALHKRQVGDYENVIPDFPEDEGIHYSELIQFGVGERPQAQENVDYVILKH
As to the kind of experiment: Antagonist activity at human CD22 after 1 hr by competitive ELISA. The assay is classed as functional. In outline: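 Neutravidin-precoated plates (1 μg/well, overnight, 4°C) were blocked with 0.5% BSA in HBSS for 30 min at 37°C. Biotinylated Siaα2-6LacNAc-PAA (0.625 μg/mL) was bound 1 h at RT. Inhibitor and precomplexed hCD22-Fc/goat anti-human IgG F(ab')2 were added and bound 30 min at 37°C. After HBSS washes: TMB, H2SO4 stop, OD450. Triplicates, mean ± SD.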

In assay [4] the target is T4, Myelin-associated glycoprotein (Homo sapiens, UniProt P20916).
T4 sequence (P20916 whole entry): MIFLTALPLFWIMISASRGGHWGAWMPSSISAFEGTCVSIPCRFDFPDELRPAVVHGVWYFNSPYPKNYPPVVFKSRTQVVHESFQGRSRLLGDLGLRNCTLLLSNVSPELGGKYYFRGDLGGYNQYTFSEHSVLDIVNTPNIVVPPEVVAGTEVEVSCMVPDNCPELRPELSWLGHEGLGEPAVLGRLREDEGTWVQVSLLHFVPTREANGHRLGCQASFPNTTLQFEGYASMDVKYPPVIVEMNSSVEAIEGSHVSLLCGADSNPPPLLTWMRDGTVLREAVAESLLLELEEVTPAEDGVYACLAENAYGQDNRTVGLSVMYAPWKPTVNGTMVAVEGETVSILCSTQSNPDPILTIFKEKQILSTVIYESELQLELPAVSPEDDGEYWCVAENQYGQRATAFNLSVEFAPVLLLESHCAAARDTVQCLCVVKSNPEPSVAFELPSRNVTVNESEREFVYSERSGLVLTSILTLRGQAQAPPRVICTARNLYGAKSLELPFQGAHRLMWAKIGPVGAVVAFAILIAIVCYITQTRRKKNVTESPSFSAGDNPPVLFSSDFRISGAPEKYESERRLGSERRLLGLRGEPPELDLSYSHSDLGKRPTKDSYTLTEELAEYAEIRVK
As to the kind of experiment: Inhibition of human MAG after 30 min by competitive ELISA.

Assay [5] deals with B-cell receptor CD22 (Homo sapiens) (UniProt P20273). As to the kind of experiment: Ratio of IC50 for 9-(4'-hydroxy-4-biphenyl)acetamido-9-deoxy-Neu5Gca2-6GalOMP to IC50 for compound at human CD22. The method in brief: as §1
For assay [6], the target named is T4, Myelin-associated glycoprotein. As to the kind of experiment: Inhibition of human MAG after 1 hr by competitive ELISA. Conditions: in the assay text read “after 30 min” for “after 1 hr”. In outline: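 Neutravidin plates as for hCD22, with biotinylated Siaα2-3LacNAc-PAA (0.33 μM) bound 1 h at RT. MAG-Fc (~0.12 μg/ml) was pretreated with V. cholerae sialidase (0.4 mU/ml) 45 min, stopped with 1 mM EDTA, then complexed 45 min with goat anti-human IgG F(ab')2 (0.05 μg/mL) and HRP anti-goat F(ab')2 (0.0167 μg/mL). Complex was diluted 3:2, bound with inhibitor 30 min at 37°C, and read by TMB at OD450.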

What is called IC50 is the concentration at which inhibition is half-maximal. Consider `O=C(CO)N[C@H]1[C@H]([C@H](O)[C@H](O)CNCc2ccc(-c3ccc(O)cc3)cc2)O[C@@](OCc2ccc(-c3ccccc3)cc2)(C(=O)O)C[C@@H]1O`, for which the Ratio IC50 in the assay filed under Homo sapiens turned out to be 7.4; in assay [1], 0.3; in assay [5] it was 0.5. In addition, the IC50 on B-cell receptor CD22 [2] was 23.3 µM; at B-cell receptor CD22 [3] it was 1.12 µM; in assay [4], 16.6 µM.
With `O=C(CO)N[C@H]1[C@H]([C@H](O)[C@H](O)CNCc2ccc(-c3ccc(O)cc3)cc2)O[C@@](OCc2ccccc2)(C(=O)O)C[C@@H]1O`, the Ratio IC50 was 3.4 in the assay listed under Homo sapiens, 1.2 in assay [1] and 0.6 in assay [5]. For the same compound, the figures for the half-inhibitory concentration (IC50) (on B-cell receptor CD22 [2]; in assay [6]; on B-cell receptor CD22 [3]) were 5.03 µM, 9.27 µM and 0.82 µM, respectively.
Consider `COc1ccc(O[C@@H]2O[C@H](CO[C@]3(C(=O)O)C[C@H](O)[C@@H](NC(=O)CO)[C@H]([C@H](O)[C@H](O)CNC(=O)Cc4ccc(-c5ccc(O)cc5)cc4)O3)[C@H](O)[C@H](O)[C@H]2O)cc1`, for which the Ratio IC50 in the assay filed under Homo sapiens is 41.5. For the same compound, the results for the IC50 (on B-cell receptor CD22 [2]; in assay [4]) were 3.84 µM and 136 µM, respectively.
With `O=C(Cc1ccc(-c2ccc(O)cc2)cc1)NC[C@@H](O)[C@@H](O)[C@@H]1O[C@@](OCc2ccccc2)(C(=O)O)C[C@H](O)[C@H]1NC(=O)CO`, the Ratio IC50 in the assay listed under Homo sapiens was determined as 712; in assay [1], 38.4; in assay [5] it was 7. The IC50 turned out to be 0.1 µM on B-cell receptor CD22 [2], 0.13 µM at B-cell receptor CD22 [3] and 171 µM in assay [4].
As for `O=C(Cc1ccc(-c2ccc(O)cc2)cc1)NC[C@@H](O)[C@@H](O)[C@@H]1O[C@@](OCc2ccc(-c3ccccc3)cc2)(C(=O)O)C[C@H](O)[C@H]1NC(=O)CO`, the Ratio IC50 in the assay listed under Homo sapiens was determined as 432; in assay [1], 20.2; in assay [5], 12. In addition, the IC50 at B-cell receptor CD22 [2] came to 0.19 µM; on B-cell receptor CD22 [3] it was 0.07 µM; in assay [4], 164 µM.
Regarding `O=C(Cc1ccc(-c2ccc(F)cc2)cc1)NC[C@@H](O)[C@@H](O)[C@@H]1O[C@@](OCc2ccccc2)(C(=O)O)C[C@H](O)[C@H]1NC(=O)CO`, in assay [1], the Ratio IC50 worked out at 0.77. The compound also had an IC50 at B-cell receptor CD22 [2] of 5 µM.
Regarding `COc1ccc(O[C@@H]2O[C@H](CO[C@]3(C(=O)O)C[C@H](O)[C@@H](NC(=O)CO)[C@H]([C@H](O)[C@H](O)CNCc4ccc(-c5ccc(O)cc5)cc4)O3)[C@H](O)[C@H](O)[C@H]2O)cc1`, the Ratio IC50 in the assay filed under Homo sapiens worked out at 11.4; in assay [1], 1; in assay [5] it was 1. The IC50 on B-cell receptor CD22 [2] was 6.43 µM; in assay [6] it was 37.4 µM; on B-cell receptor CD22 [3] it was 0.53 µM.
